Data from ChEMBL document CHEMBL4689842, “EUbOPEN Chemogenomics Library wave 1” (2021).
Where “and” joins values, the source holds several entries; their conditions need not be identical. Equal values may be shown once.

Assays:
Format in all cases: toxicity, cell-based
HEK-293T = experiment: Incucyte cell viability with HEK293T; conditions: human, 10 µM, compound concentration 10 uM; note: filed as whole numbers so only -1 and 0 and 1 occur
U2OS [1] = experiment: Multiplex assay against U2OS; conditions: human, 1 µM, compound concentration 1 uM
In short: (§1)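 Phenotypes for tubulin, mitochondrial mass and membrane permeability are expressed as per cents of healthy-nucleus cells. Cells were stained live at seeding with Hoechst33342, BioTracker Green Microtubule Cytoskeleton Dye, MitoTracker Red and Annexin V Alexa Fluor 680, then imaged after compound addition on a CQ1 microscope at 37°C and 5% CO2. Machine-learning gating in CellPathfinder separated Hoechst high-intensity objects from normal cells, divided normal cells by nuclear state (healthy, pyknosed, fragmented) and divided pyknosed cells into mitotic or apoptotic.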

U2OS [2] = experiment: Incucyte cell viability with U2OS; conditions: human, 10 µM, compound concentration 10 uM; note: filed as whole numbers so only -1 and 0 and 1 occur
Fibroblast = experiment: Multiplex assay against human fibroblast; conditions: 12 h, 1 µM, compound concentration 1 uM; in short: as §1
[3] = 0 h, replicate number 1, timepoint 0 hours
[4] = 0 h, replicate number 2, timepoint 0 hours
[5] = 6 h, replicate number 1, timepoint 6 hours
[6] = 12 h, replicate number 1, timepoint 12 hours
[7] = 18 h, replicate number 1, timepoint 18 hours
[8] = 24 h, replicate number 1, timepoint 24 hours

`CNC(=O)Nc1ccc2c(c1)CC[C@@]21OC(=O)N(CC(=O)N(Cc2ccc(F)cc2)[C@@H](C)C(F)(F)F)C1=O` [A-485] was tested, and the “Growth Rate” value (HEK-293T; [3]) was 0, the “Growth Rate” value (HEK-293T; [4]) was 1 and the “Growth Rate” value (HEK-293T; [5]) was 0. For the same compound, the “Growth Rate” value (HEK-293T; [6]) was 0, the “Growth Rate” value (HEK-293T; [7]) was 0 and the “Growth Rate” value (HEK-293T; [8]) was 0. For the same compound, the “Population Apoptotic (%)” value (U2OS [1]; 12 h, replicate 1) was 30% and 62%, the “Population Fragmented Nuclei (%)” value (U2OS [1]; 12 h, replicate 1) was 2% and 8% and the “Population Healthy Nuclei (%)” value (U2OS [1]; 12 h, replicate 1) was 91% and 85%. The “Population Hoechst High Intensity Objects (%)” value (U2OS [1]; 12 h, replicate 1) was 4%, the “Population Mitochondria Different-Phenotype (%)” value (U2OS [1]; 12 h, replicate 1) was 14% and 16% and the “Population Mitotic Cells (%)” value (U2OS [1]; 12 h, replicate 1) was 70% and 37%. The “Population Normal (%)” value (U2OS [1]; 12 h, replicate 1) was 95%, the “Population Pyknosed Nuclei (%)” value (U2OS [1]; 12 h, replicate 1) was 5% and 6% and the “Population Tubulin-Different-Phenotype (%)” value (U2OS [1]; 12 h, replicate 1) was 58% and 20%. The “Total Cell Count” value (U2OS [1]; 12 h, replicate 1) was 185 and 139, the “Population Apoptotic (%)” value (U2OS [1]; 12 h, replicate 2) was 20% and 0% and the “Population Fragmented Nuclei (%)” value (U2OS [1]; 12 h, replicate 2) was 10% and 7%. The “Population Healthy Nuclei (%)” value (U2OS [1]; 12 h, replicate 2) was 76% and 88%, the “Population Hoechst High Intensity Objects (%)” value (U2OS [1]; 12 h, replicate 2) was 6% and 8% and the “Population Mitochondria Different-Phenotype (%)” value (U2OS [1]; 12 h, replicate 2) was 23% and 22%. For the same compound, the “Population Mitotic Cells (%)” value (U2OS [1]; 12 h, replicate 2) was 80% and 100%, the “Population Normal (%)” value (U2OS [1]; 12 h, replicate 2) was 93% and 91% and the “Population Pyknosed Nuclei (%)” value (U2OS [1]; 12 h, replicate 2) was 12% and 4%. For the same compound, the “Total Cell Count” value (U2OS [1]; 12 h, replicate 2) was 82 and 103, the “Population Fragmented Nuclei (%)” value (U2OS [1]; 24 h, replicate 1) was 5% and 4% and the “Population Healthy Nuclei (%)” value (U2OS [1]; 24 h, replicate 1) was 88% and 90%. The “Population Hoechst High Intensity Objects (%)” value (U2OS [1]; 24 h, replicate 1) was 0% and 2%, the “Population Membrane Permeable-Phenotype (%)” value (U2OS [1]; 24 h, replicate 1) was 24% and 13% and the “Population Mitochondria Different-Phenotype (%)” value (U2OS [1]; 24 h, replicate 1) was 10% and 11%. For the same compound, the “Population Mitotic Cells (%)” value (U2OS [1]; 24 h, replicate 1) was 93% and 66%, the “Population Normal (%)” value (U2OS [1]; 24 h, replicate 1) was 99% and 97% and the “Population Pyknosed Nuclei (%)” value (U2OS [1]; 24 h, replicate 1) was 6% and 4%. The “Population Tubulin-Different-Phenotype (%)” value (U2OS [1]; 24 h, replicate 1) was 22% and 28%, the “Total Cell Count” value (U2OS [1]; 24 h, replicate 1) was 230 and 188 and the “Population Apoptotic (%)” value (U2OS [1]; 24 h, replicate 2) was 35% and 66%. For the same compound, the “Population Fragmented Nuclei (%)” value (U2OS [1]; 24 h, replicate 2) was 9% and 3%, the “Population Healthy Nuclei (%)” value (U2OS [1]; 24 h, replicate 2) was 77% and 94% and the “Population Hoechst High Intensity Objects (%)” value (U2OS [1]; 24 h, replicate 2) was 6% and 11%. For the same compound, the “Population Membrane Permeable-Phenotype (%)” value (U2OS [1]; 24 h, replicate 2) was 14% and 11%, the “Population Mitochondria Different-Phenotype (%)” value (U2OS [1]; 24 h, replicate 2) was 19% and 18% and the “Population Mitotic Cells (%)” value (U2OS [1]; 24 h, replicate 2) was 64% and 33%. For the same compound, the “Population Normal (%)” value (U2OS [1]; 24 h, replicate 2) was 93% and 88%, the “Population Tubulin-Different-Phenotype (%)” value (U2OS [1]; 24 h, replicate 2) was 13% and 11% and the “Total Cell Count” value (U2OS [1]; 24 h, replicate 2) was 114 and 147. The “Growth Rate” value (U2OS [2]; [3]) was 1, the “Growth Rate” value (U2OS [2]; [4]) was 0 and the “Growth Rate” value (U2OS [2]; [5]) was 0. The “Growth Rate” value (U2OS [2]; [6]) was 1, the “Growth Rate” value (U2OS [2]; [7]) was 1 and the “Growth Rate” value (U2OS [2]; [8]) was 1. For the same compound, the “Population Apoptotic (%)” value (Fibroblast; replicate 1) was 50% and 76%, the “Population Fragmented Nuclei (%)” value (Fibroblast; replicate 1) was 17% and 24% and the “Population Healthy Nuclei (%)” value (Fibroblast; replicate 1) was 59% and 61%. The “Population Hoechst High Intensity Objects (%)” value (Fibroblast; replicate 1) was 8% and 9%, the “Population Mitotic Cells (%)” value (Fibroblast; replicate 1) was 50% and 23% and the “Population Normal (%)” value (Fibroblast; replicate 1) was 91% and 90%. For the same compound, the “Population Pyknosed Nuclei (%)” value (Fibroblast; replicate 1) was 23% and 13%, the “Total Cell Count” value (Fibroblast; replicate 1) was 243 and 214 and the “Population Fragmented Nuclei (%)” value (Fibroblast; replicate 2) was 53% and 66%. The “Population Healthy Nuclei (%)” value (Fibroblast; replicate 2) was 39% and 24%, the “Population Hoechst High Intensity Objects (%)” value (Fibroblast; replicate 2) was 37% and 49% and the “Population Membrane Permeable-Phenotype (%)” value (Fibroblast; replicate 2) was 11% and 33%. The “Population Mitochondria Different-Phenotype (%)” value (Fibroblast; replicate 2) was 17% and 25%, the “Population Normal (%)” value (Fibroblast; replicate 2) was 62% and 50% and the “Population Pyknosed Nuclei (%)” value (Fibroblast; replicate 2) was 6% and 10%.
